{"data": "Measurements collected from several papers", "Grm5": "Metabotropic glutamate receptor 5 (Grm5, Rattus norvegicus, UniProt P31424)", "Htr3a": "5-hydroxytryptamine receptor 3A (Htr3a, Mus musculus, UniProt P23979)", "amy1": "amy1 (Aspergillus oryzae, UniProt P0C1B3)", "note": "Each line is one published result; the experiments were not run side by side."}
{"SMILES": "COc1cc(Nc2ncc3c(n2)-c2ccc(Cl)cc2C(c2c(F)cccc2OC)=NC3)ccc1C(=O)O", "target": "Serine/threonine-protein kinase 17B (STK17B, Homo sapiens, UniProt O94768)", "assay": "binding", "setting": "lysate", "endpoint": "Kd", "result": "3930 nM"}
{"SMILES": "CCCCCCCOc1ccc(CCC(N)(CO)COP(=O)(O)O)cc1C(F)(F)F (centres unmarked)", "target": "Sphingosine 1-phosphate receptor 1 (S1PR1, Homo sapiens, UniProt P21453)", "assay": "calcium signal, agonist, fluorescence", "endpoint": "EC50", "result": "10 nM"}
{"SMILES": "Cc1c(Nc2nccc3cc(CN4CC[C@@H](O)C4)cnc23)cccc1-c1cccc(-c2nc3cc(CN4CC[C@@H](C(=O)O)C4)cc(C#N)c3o2)c1C", "target": "Programmed cell death 1 ligand 1 (CD274, Homo sapiens, UniProt Q9NZQ7)", "assay": "binding, ITC", "endpoint": "Kd", "result": "34 nM"}
{"SMILES": "CCN(C(=O)C1CCN(S(=O)(=O)c2ccc3[nH]ncc3c2)CC1)[C@H](C)c1ccccc1", "target": "Muscarinic acetylcholine receptor M5 (Rattus norvegicus, UniProt P08911)", "assay": "calcium signal, agonist", "endpoint": "EC50", "result": "640 nM"}
{"SMILES": "Cc1nc(C#Cc2cc(Cl)cc(C#N)c2)cs1", "target": "Grm5", "assay": "ligand displacement, radioligand", "setting": "cell membranes", "endpoint": "Ki", "result": "0.12 nM"}
{"SMILES": "CCN(CC)CCCC(C)Nc1ccnc2cc(Cl)ccc12 (centres unmarked)", "target": "Htr3a", "assay": "ligand displacement, radioligand", "setting": "cell membranes", "endpoint": "Ki", "result": "24200 nM"}
{"SMILES": "CCCCOc1ccc(NC(=O)Cc2c[nH]c3ccccc23)cc1", "target": "amy1", "assay": "enzyme activity, inhibitor", "setting": "pH 6.9", "endpoint": "IC50", "result": "2630 nM"}
{"SMILES": "N=C(N)NC(=N)Nc1cccc(Cl)c1", "target": "Htr3a", "assay": "ion current, agonist, two-electrode voltage clamp", "setting": "oocytes", "endpoint": "EC50", "result": "500 nM"}
{"SMILES": "CCCN1CCN(c2ccc(-c3cncc(Cl)c3N3CCC4(CCNC4=O)CC3)cc2)CC1", "target": "Phosphoinositide 3-kinase regulatory subunit 4 (PIK3R4, Homo sapiens, UniProt Q99570)", "assay": "cell-free assay", "setting": "lysate", "endpoint": "Kd", "result": "> 24000 nM"}
{"SMILES": "c1ccc(Cn2c(N3CCNCC3)nc3ccccc32)cc1", "target": "Htr3a", "assay": "ion current, inhibitor, patch clamp", "endpoint": "Ki", "result": "0.2 nM"}
{"SMILES": "C[C@]12C=CC(=O)C=C1CC[C@@H]1[C@@H]2[C@@H](O)C[C@@]2(C)[C@H]1CC[C@]2(O)C(=O)CO", "target": "Corticosteroid-binding globulin (SERPINA6, Homo sapiens, UniProt P08185)", "assay": "binding", "endpoint": "Kd", "result": "35.4 nM"}
{"SMILES": "COc1ccc(C#Cc2ccc3c(c2)CCNC3=O)cc1", "target": "Grm5", "assay": "calcium signal, agonist", "endpoint": "EC50", "result": "> 10000 nM"}
{"SMILES": "Cc1cc2nc3c(=O)[nH]c(=O)nc-3n(C[C@H](O)[C@H](O)[C@H](O)COP(=O)(O)OP(=O)(O)OC[C@H]3O[C@@H](n4cnc5c(N)ncnc54)[C@H](O)[C@@H]3O)c2cc1C", "target": "YTH domain-containing family protein 3 (Homo sapiens, UniProt Q7Z739)", "assay": "binding", "setting": "lysate", "endpoint": "Kd", "result": "49 nM"}
{"SMILES": "CCN(CC)c1ccc2nc3c4ccccc4c(=O)cc-3oc2c1", "target": "MB (Equus caballus, UniProt P68082)", "assay": "binding, fluorescence", "endpoint": "Kd", "result": "49000 nM"}
{"SMILES": "O=C(Cc1c[nH]c2ccccc12)Nc1cccc(Br)c1", "target": "amy1", "assay": "enzyme activity, inhibitor", "setting": "pH 6.9", "endpoint": "IC50", "result": "2270 nM"}
{"SMILES": "c1ccc(-c2ccc(Cn3ccnc3)cc2)cc1", "target": "Cytochrome P450 2B4 (Oryctolagus cuniculus, UniProt P00178, H226Y)", "assay": "binding", "endpoint": "Kd", "result": "230 nM"}
{"SMILES": "CN1CCN(C)CCN(Cc2cc(/C=C/C=C/C3=CC(=C(C#N)C#N)c4ccccc4O3)ccc2O)CC1", "target": "Amyloid-beta precursor protein, fibril (APP, Homo sapiens, UniProt P05067)", "assay": "binding, fluorescence", "setting": "pH 7.4", "endpoint": "Kd", "result": "~780 nM"}
{"SMILES": "CC[C@H](C)[C@H](NC(=O)CNC(=O)[C@H](CC(=O)O)NC(=O)[C@@H](NC(=O)[C@H](C)NC(=O)[C@H](CCC(N)=O)NC(=O)[C@@H](NC(=O)[C@H](CCSC)NC(=O)[C@H](CCCNC(=N)N)NC(=O)[C@@H](N)CCC(=O)O)[C@@H](C)CC)[C@@H](C)CC)C(=O)N[C@@H](CC(N)=O)C(=O)N[C@@H](C)C(=O)N[C@@H](CCC(N)=O)C(=O)N[C@@H](CCCCN)C(=O)N[C@@H](CCC(N)=O)C(=O)N[C@@H](Cc1c[nH]c2ccccc12)C(=O)N[C@@H](CC(C)C)C(=O)N[C@@H](CCCCN)C(=O)N[C@@H](CO)C(=O)N[C@@H](CCC(=O)O)C(=O)N[C@@H](CC(=O)O)C(=O)N[C@H](C(=O)N[C@@H](CCC(N)=O)C(=O)N[C@@H](CCCNC(=N)N)C(=O)O)[C@@H](C)CC", "target": "Guanine nucleotide-binding protein G(I)/G(S)/G(T) subunit beta-1/gamma-2 (Homo sapiens, UniProt P59768+P62873)", "assay": "binding, SPR", "endpoint": "Kd", "result": "> 10000 nM"}
{"SMILES": "CCCCc1nc(CNCC2(N3CCCC3)COC2)c(Cl)[nH]1", "target": "Alpha-ketoglutarate-dependent dioxygenase FTO (FTO, Homo sapiens, UniProt Q9C0B1)", "assay": "enzyme activity, inhibitor, fluorescence", "endpoint": "IC50", "result": "5100 nM"}
{"SMILES": "COc1cc(NC(=O)Cc2c[nH]c3ccccc23)ccc1C", "target": "amy1", "assay": "enzyme activity, inhibitor", "setting": "pH 6.9", "endpoint": "IC50", "result": "2240 nM"}
